Activity calls are given as the source filed them. No rule for the calls is given here.
molecular target: Protein LANA1 (Human herpesvirus 8 type P (isolate GK18)) (UniProt Q9QR71); test: LANA–nucleosome binding inhibitors, dose response, orthogonal assay, biochemical, ELISA, dry powder samples (AID 588510); details: GST-LANA 1-23 binding to nucleosomes, ELISA 450 nm; series mostly up to 50 µM
Outline: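 System: purified nucleosomes plus GST-LANA 1-23 peptide; medium: Milk blocking of wells; times: compound plus GST-LANA 90 min 4 °C, substrate 30 min RT; technique: ELISA absorbance at 450 nm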

Chain of Protein LANA1 (Human herpesvirus 8 type P (isolate GK18)) (Q9QR71 whole entry, looked up): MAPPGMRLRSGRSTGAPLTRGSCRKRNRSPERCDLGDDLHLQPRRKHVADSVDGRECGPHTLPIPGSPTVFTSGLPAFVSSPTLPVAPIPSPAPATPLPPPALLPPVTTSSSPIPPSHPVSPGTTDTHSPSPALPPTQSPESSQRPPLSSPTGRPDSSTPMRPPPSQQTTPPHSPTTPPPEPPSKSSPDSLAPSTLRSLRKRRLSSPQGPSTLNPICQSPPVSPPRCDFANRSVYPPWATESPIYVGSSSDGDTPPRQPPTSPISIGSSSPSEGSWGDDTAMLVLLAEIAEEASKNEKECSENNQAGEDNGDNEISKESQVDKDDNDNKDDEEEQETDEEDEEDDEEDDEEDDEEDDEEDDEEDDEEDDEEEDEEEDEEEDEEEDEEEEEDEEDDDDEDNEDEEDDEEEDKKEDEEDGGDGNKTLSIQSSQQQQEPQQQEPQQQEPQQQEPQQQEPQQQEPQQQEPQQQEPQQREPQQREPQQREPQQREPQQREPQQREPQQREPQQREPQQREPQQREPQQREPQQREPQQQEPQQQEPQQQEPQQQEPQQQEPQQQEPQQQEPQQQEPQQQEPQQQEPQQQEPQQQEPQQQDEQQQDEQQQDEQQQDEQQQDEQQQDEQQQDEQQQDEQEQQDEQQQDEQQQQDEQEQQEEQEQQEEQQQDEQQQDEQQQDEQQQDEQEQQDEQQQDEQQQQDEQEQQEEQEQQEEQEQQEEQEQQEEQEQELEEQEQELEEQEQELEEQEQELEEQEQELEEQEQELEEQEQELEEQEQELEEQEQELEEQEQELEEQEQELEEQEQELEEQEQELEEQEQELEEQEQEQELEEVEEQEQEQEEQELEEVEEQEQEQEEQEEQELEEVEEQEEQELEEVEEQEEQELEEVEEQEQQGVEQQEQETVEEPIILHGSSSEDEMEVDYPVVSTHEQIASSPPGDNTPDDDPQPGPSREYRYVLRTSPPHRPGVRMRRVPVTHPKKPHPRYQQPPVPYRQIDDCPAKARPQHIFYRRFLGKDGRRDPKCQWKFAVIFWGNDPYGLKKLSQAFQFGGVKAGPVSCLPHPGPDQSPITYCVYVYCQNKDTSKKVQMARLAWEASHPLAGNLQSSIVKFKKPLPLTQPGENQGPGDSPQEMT

outcome, inactive:
Cc1cc(C)c2nc(C(F)(F)F)nc(NCCCN3CCCC3=O)c2c1
O=C(CCCN1C(=O)c2cccc3cccc(c23)C1=O)N1CCN(c2ccccc2)CC1
O=S(=O)(Nc1cc(Cl)ccc1N1CCOCC1)c1ccccc1Cl
CC(=O)Nc1ccc(-c2cn3ccsc3n2)cc1
Cc1cccc(N2C(=O)c3cccc4c(N(C)CCO)ccc(c34)C2=O)c1
COc1ccc(C2C=C(c3ccc(Br)cc3)Nc3nc(NS(C)(=O)=O)nn32)cc1 (stereo not drawn)
CC1Cc2ccccc2N1C(=O)CSc1ncccn1 (stereo not drawn)
CC(C)(C)C1(C)OC(=O)C(=Cc2ccc(OCC(=O)Nc3ccccc3)cc2)C(=O)O1 (stereo not drawn)
Cc1ccc(Cl)cc1N1CCN(C(=O)C2CCN(S(C)(=O)=O)CC2)CC1
COc1ccc2ccccc2c1C(O)c1nccn1C (stereo not drawn)
Clc1ccc(-c2nnc3sc(-c4ccc(Br)o4)nn23)cc1
Cc1cc(C)cc(NS(=O)(=O)c2ccc3c(c2)C(C)(C)C(=O)N3C)c1
CC(=O)Nc1cccc(N)c1

— PubChem BioAssay AID588510 (Broad Institute, 2011)
